Data from ChEMBL document CHEMBL4043223, “Structure-activity relationship study of small molecule inhibitors of the DEPTOR-mTOR interaction” (Bioorg Med Chem Lett, 2017).
pIC50: −log10 of the molar value. Values belong to the compound of their own block, whether it stands above or below them. The source made the active and inactive calls. The calls are words filed in the database; no cut-off is given here.

Tests used:
[1] = system: MM1.S; assay: Cytotoxicity against human MM1S cells after 48 hrs by MTT assay; format: functional, cell-based
In short: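 MM1.S myeloma cells (DEPTOR-over-expressing) in 48 h MTT: 1–2 × 10^4 cells per well, graded compound concentrations, formazan at 570 nm. Quadruplicate wells; survival as % of DMSO control; IC50 derived from the concentration range.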

[2] = system: RPMI-8226; assay: Cytotoxicity against human RPMI8226 cells after 48 hrs by MTT assay; format: functional, cell-based; details: RPMI-8226, 48 h
In short: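 MTT in RPMI-8226 cells: 1–2 × 10^4 cells per well in complete medium, exposed 48 h to a range of compound concentrations. MTT reduction to formazan read at 570 nm. Quadruplicate wells per group; OD given as % of DMSO-only control set at 100%. IC50 taken from the concentration series.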

[3] = system: RPMI-8226; assay: Cytotoxicity against human RPMI8226 cells at 0.5 uM after 6 hrs by MTT assay; format: cell-based; details: rpmi-8226, 6 h
[4] = system: RPMI-8226; assay: Cytotoxicity against human RPMI8226 cells at 1 to 2 uM after 6 hrs by MTT assay; format: cell-based; details: rpmi-8226, 6 h
[5] = system: RPMI-8226; assay: Cytotoxicity against human RPMI8226 cells at 0.05 to 0.2 uM after 6 hrs by MTT assay; format: cell-based; details: rpmi-8226, 6 h
[6] = target: DEP domain-containing mTOR-interacting protein (Homo sapiens) (UniProt Q8TB45); assay: Inhibition of mTOR binding to DEPTOR in human RPMI8226 cells assessed as increase in mTORC1-associated 4E-BP1 phosphorylation by Western blot analysis; format: cell-based
[7] = system: RPMI-8226; assay: Cytotoxicity against RAPTOR knockdown human RPMI8226 cells at 0.12 to 1 uM after 48 hrs by MTT assay; format: functional, cell-based
In short: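 8226 cells infected with lentivirus carrying shRAPTOR or control shSCRAMBLE, knockdown confirmed by immunoblot. Cells then incubated with increasing compound concentrations; MTT read-out after 48 h, formazan at 570 nm, as % of DMSO control.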

[8] = target: DEP domain-containing mTOR-interacting protein (Homo sapiens) (UniProt Q8TB45); assay: Inhibition of mTOR binding to DEPTOR in human RPMI8226 cells assessed as increase in mTORC2-associated SGK phosphorylation by Western blot analysis; format: cell-based
[9] = target: DEP domain-containing mTOR-interacting protein (Homo sapiens) (UniProt Q8TB45); assay: Inhibition of mTOR binding to DEPTOR in human RPMI8226 cells assessed as increase in mTORC2-associated AKT phosphorylation at S473 residue by Western blot analysis; format: cell-based
[10] = Therapeutic index, ratio of IC50 for PBL (unknown origin) to IC50 for human RPMI8226 cells
In short: (§1)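 Normal peripheral blood lymphocytes tested head-to-head with 8226 myeloma cells in 48 h MTT assays. […] Therapeutic index = IC50(PBL)/IC50(8226).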

[11] = target: DEP domain-containing mTOR-interacting protein (Homo sapiens) (UniProt Q8TB45); assay: Inhibition of mTOR binding to DEPTOR in human RPMI8226 cells assessed as increase in mTORC1-associated p70 phosphorylation at 1 uM after 6 hrs by Western blot analysis; format: cell-based
In short: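 8226 cells exposed 6 h to compound, DMSO in untreated controls. Lysates run on 12.5% SDS-PAGE, transferred to PVDF, probed for phospho- and total p70. Densitometric phospho/total ratio expressed as fold versus parent compound B set at 1; mean ± SD, n = 4.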

[12] = target: DEP domain-containing mTOR-interacting protein (Homo sapiens) (UniProt Q8TB45); assay: Inhibition of mTOR binding to DEPTOR in human RPMI8226 cells assessed as decrease in AKT phosphorylation at […] residue by Western blot analysis; format: cell-based
[13] = target: DEP domain-containing mTOR-interacting protein (Homo sapiens) (UniProt Q8TB45); assay: Inhibition of mTOR binding to DEPTOR in human RPMI8226 cells assessed as increase in mTORC1-associated p70 phosphorylation at […] after 6 hrs by Western blot analysis; format: cell-based
[14] = target: DEP domain-containing mTOR-interacting protein (Homo sapiens) (UniProt Q8TB45); assay: Inhibition of mTOR binding to DEPTOR in human RPMI8226 cells at 0.5 uM treated 6 hrs followed by DEPTOR immunoprecipitation by immunoblotting analysis; format: cell-based
In short: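 Co-immunoprecipitation: 8226 cells treated 6 h with DMSO or 0.5 µM compound. DEPTOR immunoprecipitated; precipitates immunoblotted for DEPTOR and bound mTOR.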

[15] = system: RPMI-8226; assay: Induction of apoptosis in human RPMI8226 cells assessed as caspase3 activation at 0.12 to 2 uM after 48 hrs by cytofix/cytoperm staining based flow cytometry; format: functional, cell-based
In short: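 Caspase-3 flow cytometry 48 h after drug exposure of 8226 cells. 10^6 cells washed in PBS, fixed and permeabilized in cytofix/cytoperm, stained 30 min with PE-conjugated anti-active-caspase-3 (1:5 dilution). % apoptosis = drug-treated minus DMSO-control positives; mean ± SD, n = 4.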

[16] = target: DEP domain-containing mTOR-interacting protein (Homo sapiens) (UniProt Q8TB45); assay: Inhibition of mTOR binding to DEPTOR in human RPMI8226 cells assessed as increase in mTORC1-associated S6 phosphorylation by Western blot analysis; format: cell-based
[17] = system: PBL; assay: Cytotoxicity against PBL (unknown origin) after 48 hrs by MTT assay; format: cell-based; in short: as §1
[18] = target: DEP domain-containing mTOR-interacting protein (Homo sapiens) (UniProt Q8TB45); assay: Inhibition of DEPTOR in human RPMI8226 cells assessed as upregulation of mTORC1-dependant p21 expression at 0.5 to 2 uM after 6 hrs by Western blot analysis; format: cell-based
[19] = system: RPMI-8226; assay: Induction of apoptosis in human RPMI8226 cells assessed as caspase3 activation in presence of mTOR inhibitor pp242 by cytofix/cytoperm staining based flow cytometry; format: functional, cell-based
[20] = system: RPMI-8226; assay: Cytotoxicity against human RPMI8226 cells after 48 hrs in presence of mTOR inhibitor pp242 by MTT assay; format: functional, cell-based
[21] = system: RPMI-8226; assay: Anti-tumor activity against human RPMI8226 cells xenografted in mouse assessed as reduction in tumor growth at 20 mg/kg, ip administered daily for 3 days measured post last dose; format: functional, organism-based
In short: (§2)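 Immunodeficient mice inoculated subcutaneously with 8226 myeloma cells. Once tumors reached 500 mm3, daily treatment at 20 mg/kg was started.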

[22] = system: Mus musculus; assay: Toxicity in mouse xenografted with human RPMI8226 cells assessed as effect on platelet level at 20 mg/kg, ip administered daily for 3 days measured post last dose; format: organism-based; details: in vivo, 72 h; in short: as §2
[23] = species on record: Homo sapiens; assay: Activation of mTORC1 in DEPTOR knockdown human RPMI8226 cells assessed as increase in p70 phosphorylation
In short: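 DEPTOR silenced in 8226 cells by shRNA lentivirus, with shScramble-transfected cells as control. Cells drug-treated, then p70 phosphorylation assessed by immunoblot.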

[24] = system: Mus musculus; assay: Toxicity in mouse xenografted with human RPMI8226 cells assessed as effect on WBC level at 20 mg/kg, ip administered daily for 3 days measured post last dose; format: organism-based; details: in vivo, 72 h; in short: as §2
[25] = system: Mus musculus; assay: Toxicity in mouse xenografted with human RPMI8226 cells assessed as effect on RBC level at 20 mg/kg, ip administered daily for 3 days measured post last dose; format: organism-based; details: in vivo, 72 h; in short: as §2

Chain of DEP domain-containing mTOR-interacting protein (Homo sapiens) (Q8TB45 whole entry, the tested form may be a part): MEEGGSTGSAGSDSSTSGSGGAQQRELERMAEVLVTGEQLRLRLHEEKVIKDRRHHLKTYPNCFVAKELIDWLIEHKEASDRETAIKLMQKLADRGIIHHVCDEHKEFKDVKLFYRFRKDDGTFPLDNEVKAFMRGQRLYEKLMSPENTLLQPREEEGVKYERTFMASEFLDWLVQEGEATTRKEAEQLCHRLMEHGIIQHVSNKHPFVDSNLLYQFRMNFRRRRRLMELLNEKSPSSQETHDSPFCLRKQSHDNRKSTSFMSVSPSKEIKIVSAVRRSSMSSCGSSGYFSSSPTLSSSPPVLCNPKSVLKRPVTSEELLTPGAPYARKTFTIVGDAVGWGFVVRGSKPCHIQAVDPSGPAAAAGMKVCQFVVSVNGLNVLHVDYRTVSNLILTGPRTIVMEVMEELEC

Structure (SMILES): ClC1=C(Cl)C(Cl)=C(Cl)C1=NN(c1ccccc1)c1ccccc1
pIC50 [1]: < 5.52 | pIC50 [2]: < 5.52

Structure (SMILES): CN(C)N=C1C(Cl)=C(Cl)C(Cl)=C1Cl
pIC50 [1]: < 5.52 | pIC50 [2]: 5.52 to 5.89

Structure (SMILES): Cc1ccc(C(=O)N(N=C2C(Cl)=C(Cl)C(Cl)=C2Cl)C(=O)c2ccc(C)cc2)cc1
pIC50 [1]: 6.30 | pIC50 [2]: 6.30

Structure (SMILES): ON=C1C(Cl)=C(Cl)C(Cl)=C1Cl
pIC50 [2]: < 5.30

Structure (SMILES): ClC1=C(Cl)C(Cl)=C(Cl)C1=NNc1ccccc1
pIC50 [1]: 5.70 | pIC50 [2]: 6.15 to 6.22

Structure (SMILES): CC(C)(C)OC(=O)NN=C1c2ccccc2-c2ccccc21
pIC50 [1]: < 5.30 | pIC50 [2]: < 5.30

Structure (SMILES): O=C(NN=C1C(Cl)=C(Cl)C(Cl)=C1Cl)c1ccccc1
Activity [3]: Toxic | Activity [4]: Toxic | pIC50 [1]: 6.10 | Activity [5]: Non-Toxic | pIC50 [2]: 6.22

Structure (SMILES): COC1(OC)C(Cl)=C(Cl)C(Cl)=C1Cl
pIC50 [2]: < 5.30

Structure (SMILES): NN=C(c1ccccc1)c1ccccc1
pIC50 [1]: < 5.30 | pIC50 [2]: < 5.30

inhibition [6]: Active | inhibition [8]: Active | inhibition [9]: Active | inhibition [11]: Active | inhibition [12]: Active | inhibition [13]: Active | inhibition [14]: Active | inhibition [16]: Active | inhibition [18]: Active
Structure (SMILES): CC(C)(C)OC(=O)NN=C1C(Cl)=C(Cl)C(Cl)=C1Cl
Activity [7]: inactive | Ratio IC50 [10]: 45.5 | Activity [15]: Active | pIC50 [17]: 5.30 | Activity [19]: inactive | Activity [20]: inactive | pIC50 [1]: 6.22 | pIC50 [2]: 6.96 to 7.00

Structure (SMILES): CC(=O)NN=C1C(Cl)=C(Cl)C(Cl)=C1Cl
pIC50 [2]: 6.00

Structure (SMILES): ClC1=C(Cl)C(Cl)=C(Cl)C1=NNC1CCCCC1
pIC50 [1]: < 5.52 | pIC50 [2]: 5.30 to 5.52

Structure (SMILES): CC(C)(C)NN=C1C(Cl)=C(Cl)C(Cl)=C1Cl
pIC50 [1]: < 5.52 | pIC50 [2]: 5.30 to 5.52

inhibition [6]: Active | inhibition [8]: Active | inhibition [9]: Active | inhibition [11]: Active | inhibition [12]: Active | inhibition [13]: Active | inhibition [14]: Active | inhibition [16]: Active | inhibition [18]: Active | Activity [23]: inactive
Structure (SMILES): FC(F)(F)c1cccc(NN=C2C(Cl)=C(Cl)C(Cl)=C2Cl)c1
Activity [7]: inactive | Activity [21]: Active | Ratio IC50 [10]: 136 | Activity [22]: Non-Toxic | Activity [15]: Active | pIC50 [17]: 4.82 | Activity [19]: inactive | Activity [20]: inactive | pIC50 [1]: 6.00 | Activity [24]: Non-Toxic | pIC50 [2]: 6.77 to 6.96 | Activity [25]: Non-Toxic
